Results taken from PMC4761526 (Journal of pharmaceutical sciences, 2016).
Values joined by “and” are separate entries in the source; they are usually repeats but may differ in a detail not shown here. Equal values may be shown once.

Tests used:
Caco-2 [1] = experiment: Lucifer yellow permeability in Caco-2; type: in vitro ADME, human; conditions: control vs in the presence of 50 μM glyceollin
MRP2 = MRP2 (Homo sapiens, UniProt Q92887); experiment: CDF directional; type: cell-based
[2] = test system: esterase-mediated conversion of CDFA to CDF; experiment: CDFA hydrolysis to CDF by Caco-2 cells; type: cell-based, human; conditions: 100 μM compound
Outline: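 Caco-2 cells from ATCC, used at passages 35–55, grown in DMEM with 10% FBS, 1% non-essential amino acids, 1 mM sodium pyruvate and 2 mM L-glutamine at 37°C in 5% CO2. CDFA was taken from a 5 mM stock in 1:1 DMSO:ethanol. CDF formation was expressed as specific activity per mg protein under initial-rate conditions, N = 3 per condition.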

MRP2 and/or MRP3 = experiment: Net CDF uptake into Caco-2 grown on 24-well plates after CDFA exposure; type: cell-based, human; conditions: 100 μM compound, 30 min with 5 μM CDFA, cells on plastic
[3] = test system: genistein conjugative metabolism; experiment: Genistein conjugative metabolism; type: in vitro ADME, human
Caco-2 [4] = experiment: Genistein conjugate metabolite excretion from Caco-2; type: in vitro ADME, human

Chain of MRP2 (Q92887 whole entry): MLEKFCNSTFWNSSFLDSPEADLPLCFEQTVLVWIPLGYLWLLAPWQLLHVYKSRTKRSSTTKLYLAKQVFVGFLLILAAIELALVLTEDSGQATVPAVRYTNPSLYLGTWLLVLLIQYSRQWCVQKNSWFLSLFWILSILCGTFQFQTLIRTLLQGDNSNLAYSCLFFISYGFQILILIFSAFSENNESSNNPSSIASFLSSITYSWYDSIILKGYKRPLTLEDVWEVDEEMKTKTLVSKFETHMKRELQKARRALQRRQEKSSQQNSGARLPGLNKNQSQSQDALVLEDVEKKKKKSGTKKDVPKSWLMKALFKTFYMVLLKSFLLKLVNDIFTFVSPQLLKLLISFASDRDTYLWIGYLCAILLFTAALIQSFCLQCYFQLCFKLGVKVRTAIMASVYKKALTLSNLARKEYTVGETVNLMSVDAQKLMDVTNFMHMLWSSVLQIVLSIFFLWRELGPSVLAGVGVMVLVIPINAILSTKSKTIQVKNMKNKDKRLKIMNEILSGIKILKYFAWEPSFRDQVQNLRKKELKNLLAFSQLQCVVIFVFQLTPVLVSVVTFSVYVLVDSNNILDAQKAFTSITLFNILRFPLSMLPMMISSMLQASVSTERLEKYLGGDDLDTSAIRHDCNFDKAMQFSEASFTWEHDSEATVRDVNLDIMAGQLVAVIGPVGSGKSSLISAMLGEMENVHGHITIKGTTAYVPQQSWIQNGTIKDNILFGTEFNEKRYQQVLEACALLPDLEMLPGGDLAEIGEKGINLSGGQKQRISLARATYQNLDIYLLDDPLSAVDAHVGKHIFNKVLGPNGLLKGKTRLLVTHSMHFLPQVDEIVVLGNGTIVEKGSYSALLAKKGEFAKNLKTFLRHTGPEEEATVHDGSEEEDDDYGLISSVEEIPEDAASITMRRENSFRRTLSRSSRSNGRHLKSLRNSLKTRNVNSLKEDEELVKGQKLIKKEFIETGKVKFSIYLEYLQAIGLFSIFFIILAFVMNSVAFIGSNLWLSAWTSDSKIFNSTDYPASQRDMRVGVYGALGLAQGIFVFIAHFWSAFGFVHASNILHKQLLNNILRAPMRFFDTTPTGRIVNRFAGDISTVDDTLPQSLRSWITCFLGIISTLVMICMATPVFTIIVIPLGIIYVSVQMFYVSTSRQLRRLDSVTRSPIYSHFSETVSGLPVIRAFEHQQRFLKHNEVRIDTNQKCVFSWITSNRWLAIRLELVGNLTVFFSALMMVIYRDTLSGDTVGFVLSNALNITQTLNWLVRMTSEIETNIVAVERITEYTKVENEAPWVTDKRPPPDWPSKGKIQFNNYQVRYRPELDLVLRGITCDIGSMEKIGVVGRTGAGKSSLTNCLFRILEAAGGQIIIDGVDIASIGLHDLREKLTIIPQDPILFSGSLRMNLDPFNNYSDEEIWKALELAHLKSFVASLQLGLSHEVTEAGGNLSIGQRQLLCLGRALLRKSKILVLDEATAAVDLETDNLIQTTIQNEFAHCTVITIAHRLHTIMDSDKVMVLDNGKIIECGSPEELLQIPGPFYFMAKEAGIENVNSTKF

For Lucifer yellow, the lucifer yellow permeability (Caco-2 [1]) was 0.13 ± 0.035 × 10^-5 cm/s.
“5 (and 6)-Carboxy-2′,7′-dichloroflourescein [CDF]” was tested, and the “CDF permeability, BA direction vs. AB direction” value (MRP2; control conditions, no inhibitor) was 3.7 ± 0.36 fold.
`CN(C)C(=O)CCSC(SCCC(=O)O)c1cccc(/C=C/c2ccc3ccc(Cl)cc3n2)c1` (stereo not drawn) [MK-571] was tested, and the “rate of esterase-mediated conversion of CDFA to CDF” value [2] was “did not alter”, the “CDFA hydrolysis specific activity (initial rate)” value ([2]; 5 μM CDFA, control 6.0) was 8.5 nM/min/mg protein and the “CDF AB directional transport” value (MRP2; 100 μM compound vs control) was “statistically significant increase”. For the same compound, the “CDF BA directional transport” value (MRP2; 100 μM compound vs control) was “statistically significant reduction”, the “CDF cell concentration at the conclusion of the 2-hour incubation” value (MRP2; 100 μM compound, both transport directions) was “reduced” and the “IC50 for reduction of CDF BA/AB permeability ratio” value (MRP2; 10, 30 or 100 μM compound) was 22 µM. For the same compound, the CDF uptake (MRP2 and/or MRP3) was “significant reduction”.
`O=c1c(-c2ccc(O)cc2)coc2cc(O)cc(O)c12` [genistein] was tested, and the “fraction of genistein metabolized to conjugates (Fm), average” value ([3]; control vs 30 μM glyceollin, average of two experiments) was 47% ± 10.5% and 47%.
In the case of glyceollin, the intracellular genistein conjugates ([3]; Caco-2) is reported as 9 ± 2.7 pmoles/filter and the “apical metabolite excretion rate” value (Caco-2 [4]) is reported as 6.5 ± 0.61 × 10^-5 nmoles/sec.
